The subject of data set [1] is Mycobacterium tuberculosis. Briefly: Growth inhibition of Mycobacterium tuberculosis H37Rv at 6.25 ug/ml by Microplate Alamar Blue Assay. To be noted: read-out: GI. The format is functional. The procedure, abridged: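 Primary single-concentration screen against M. tuberculosis H37Rv (ATCC 27294) in BACTEC 12B medium by MABA broth microdilution, read as % inhibition. Compounds that fluoresce were tested in the BACTEC 460 radiometric system. More than 95% inhibition was the activity cutoff.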
(In general: Resazurin is reduced to fluorescent resorufin, in cell work by metabolically active cells.)

Another data set deals with Escherichia coli. Description: Antibacterial activity against Escherichia coli at 50 to 100 uM after 24 hrs by well diffusion method. The format is functional. An outline of the steps:
(§1)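 Agar well diffusion: nutrient agar plates with 10 mm wells cut by sterile cork borer; 24-h subcultured bacteria swabbed onto the plates from nutrient broth. Compounds were dissolved in chloroform and added to wells at […]. Gentamycin served as the standard antibiotic.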
A general note: A growth-free zone around the sample is the usual read-out of agar diffusion tests.

In the next data set the test system is Pseudomonas aeruginosa. Description: Antibacterial activity against Pseudomonas aeruginosa at 50 to 100 uM after 24 hrs by well diffusion method. The format is functional. The procedure, abridged:
as §1

A short description of data set [2]: Cytotoxicity against Vero-C1008 cells at 6.25 to 50 ug/ml. The format is cell-based. To be noted: chlorocebus sabaeus. The procedure, abridged: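 Vero-C-1008 cells were exposed to compounds at several concentrations across 6.25–50 µg/ml. Cytotoxicity was read out by neutral red uptake.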
For data set [3], the system named is Mycobacterium tuberculosis. Description: (§2) Antituberculosis activity against Mycobacterium tuberculosis H37Rv by Microplate Alamar Blue Assay. The format is functional. An outline of the steps:
(§3)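 MIC against M. tuberculosis H37Rv (ATCC 27294) in BACTEC 12B medium by broth microdilution (MABA). Primary actives were retested at lower concentrations. MIC is the lowest concentration giving a […] fluorescence reduction versus controls. Fluorescent compounds were run in the BACTEC 460 radiometric system. Rifampin was the reference.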

A further data set has as its system Salmonella typhi. Briefly: Antibacterial activity against Salmonella typhi at 50 to 100 uM after 24 hrs by well diffusion method. The format is functional, Salmonella enterica subsp. enterica serovar Typhi. An outline of the steps: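 Agar well diffusion on nutrient agar plates; wells cut with a 10 mm sterile cork borer. Plates swabbed with 24-h subcultured bacteria from nutrient broth. Compounds dissolved in chloroform and added to wells at a range of concentrations. Gentamycin was the standard.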

The test system of the next data set is Staphylococcus aureus. Description: Antibacterial activity against Staphylococcus aureus at 50 to 100 uM after 24 hrs by well diffusion method. The format is functional. The procedure, abridged:
as §1

Data set [4] concerns Mycobacterium tuberculosis. The description is as §2. The format is functional. An outline of the steps: as §3
This is another data set of the same source.

≈ marks a conversion by molar mass, not a printed value.

As usually defined, the zone of inhibition is the extent of the growth-free halo in a diffusion test. Lower therefore signals a weaker effect on the plate. The MIC is the lowest concentration found to suppress growth. Higher therefore signals weaker potency. The term Inhibition denotes the drop in the measured response relative to a control, in per cent. As to `O=C(CSc1nnc(Cc2csc(NC(=O)c3ccccc3)n2)n1NC(=O)c1ccccc1)N/N=C/c1ccccc1`, the inhibition of growth at 6.25 µg/mL in data set [1] was 98%. The zone of inhibition in the data set with Escherichia coli was determined as 30 mm; with Pseudomonas aeruginosa, 30 mm; in the data set with Staphylococcus aureus it was 32 mm. Also, the Activity entry in data set [2] is given as “Non-toxic”. Further, the MIC in data set [3] is 0.39 µM (≈ 0.233 µg/mL); in data set [4] it was below 6.25 µg/mL. Further, the Inhibition in the data set with Salmonella typhi is given as 27%.
For `O=C(CSc1nnc(Cc2csc(NC(=O)CCl)n2)n1NC(=O)c1ccccc1)N/N=C/c1ccccc1`, in data set [1], the inhibition of growth at 6.25 µg/mL came out at 98%. Moreover, the Activity result in data set [2] is “Non-toxic”. Also, the minimal inhibitory concentration (MIC) in data set [3] is 0.78 µM (≈ 0.444 µg/mL); in data set [4], below 6.25 µg/mL.
`O=C(O)CCNc1nc(Cc2nnc(SCC(=O)N/N=C\c3ccccc3)n2NC(=O)c2ccccc2)cs1`: in data set [1], the inhibition of growth at 6.25 µg/mL was determined as 98%. Also, the zone of inhibition in the data set with Escherichia coli was determined as 14 mm; in the data set on Pseudomonas aeruginosa, 12 mm; in the data set with Staphylococcus aureus, 18 mm. The Activity result in data set [2] was “Non-toxic”. Moreover, the MIC in data set [3] is 3.13 µM (≈ 1.77 µg/mL); in data set [4], below 6.25 µg/mL. For the same compound, the Inhibition with Salmonella typhi is 12%.
For `CC(=O)Nc1nc(Cc2nnc(SCC(=O)N/N=C/c3ccccc3)n2NC(=O)c2ccccc2)cs1`, the inhibition of growth at 6.25 µg/mL in data set [1] was 96%. In addition, the Activity entry in data set [2] is listed as “Non-toxic”. Also, the MIC in data set [3] was 1.56 µM (≈ 0.834 µg/mL); in data set [4] it was below 6.25 µg/mL.
For `CO[C@H]1/C=C/O[C@@]2(C)Oc3c(C)c(O)c4c(O)c(c(/C=N/N5CCN(C)CC5)c(O)c4c3C2=O)NC(=O)/C(C)=C\C=C\[C@H](C)[C@H](O)[C@@H](C)[C@@H](O)[C@@H](C)[C@H](OC(C)=O)[C@@H]1C` [RIFAMPIN], the inhibition of growth at 6.25 µg/mL in data set [1] was 97%. In data set [4], this compound yielded an MIC of 15 µg/mL (≈ 18.2 µM).
For the compound `CC(=O)Nc1nc(Cc2nnc(SCC#N)n2NC(=O)c2ccccc2)cs1`, the inhibition of growth at 6.25 µg/mL in data set [1] is 97%. Moreover, the zone of inhibition was 20 mm in the data set with Escherichia coli, 22 mm with Pseudomonas aeruginosa and 22 mm in the data set with Staphylococcus aureus. Besides, in data set [2], the Activity result is listed as “Non-toxic”. Moreover, the MIC was 6.25 µM (≈ 2.58 µg/mL) in data set [3] and below 6.25 µg/mL in data set [4]. Further, the Inhibition with Salmonella typhi turned out to be 16%.
`NNC(=O)CSc1nnc(Cc2csc(NCCC(=O)O)n2)n1NC(=O)c1ccccc1`: the inhibition of growth at 6.25 µg/mL in data set [1] was 96%. The zone of inhibition in the data set on Escherichia coli turned out to be 14 mm; in the data set on Pseudomonas aeruginosa it was 18 mm; in the data set with Staphylococcus aureus, 20 mm. Besides, the Activity entry in data set [2] is listed as “Non-toxic”. Moreover, the MIC in data set [3] is 6.25 µM (≈ 2.98 µg/mL); in data set [4] it was below 6.25 µg/mL. This compound also showed an Inhibition in the data set on Salmonella typhi of 12%.
Turning to `NNC(=O)CSc1nnc(Cc2csc(NC(=O)CCl)n2)n1NC(=O)c1ccccc1`, in data set [1], the inhibition of growth at 6.25 µg/mL was found to be 98%. Besides, the zone of inhibition in the data set on Escherichia coli was determined as 12 mm; in the data set with Pseudomonas aeruginosa it was 16 mm; with Staphylococcus aureus it was 16 mm. Further, the Activity result in data set [2] is recorded as “Non-toxic”. The MIC in data set [3] was 3.13 µM (≈ 1.51 µg/mL); in data set [4], below 6.25 µg/mL. This compound came in with an Inhibition with Salmonella typhi of 14%.
Consider `CC(=O)Nc1nc(Cc2nnc(S)n2N)cs1`, for which the inhibition of growth at 6.25 µg/mL in data set [1] amounted to 100%. In addition, the results for the zone of inhibition in the data set on Escherichia coli, with Pseudomonas aeruginosa and in the data set on Staphylococcus aureus were 15 mm, 16 mm and 18 mm, respectively. The Activity entry in data set [2] is recorded as “Non-toxic”. The minimum inhibitory concentration (MIC) is 6.25 µM (≈ 1.69 µg/mL) in data set [3] and below 6.25 µg/mL in data set [4]. The compound also registered an Inhibition in the data set with Salmonella typhi of 14%.
In the case of `N#CCSc1nnc(Cc2csc(NC(=O)c3ccccc3)n2)n1NC(=O)c1ccccc1`, the inhibition of growth at 6.25 µg/mL in data set [1] is 100%. Further, the zone of inhibition came out at 22 mm with Escherichia coli, 24 mm in the data set on Pseudomonas aeruginosa and 26 mm in the data set on Staphylococcus aureus. In data set [2], the Activity result is on record as “Non-toxic”. Further, the results for the MIC in data set [3] and in data set [4] were 3.13 µM (≈ 1.49 µg/mL) and below 6.25 µg/mL, respectively. For the same compound, the Inhibition in the data set on Salmonella typhi turned out to be 18%.
As for `CC(=O)Nc1nc(Cc2nnc(SCC(=O)NN)n2NC(=O)c2ccccc2)cs1`, the inhibition of growth at 6.25 µg/mL in data set [1] was 100%. Further, the zone of inhibition with Escherichia coli is 26 mm; in the data set with Pseudomonas aeruginosa, 32 mm; in the data set with Staphylococcus aureus it was 32 mm. For the same compound, in data set [2], the Activity entry was “Non-toxic”. Besides, the MIC in data set [3] is 3.13 µM (≈ 1.4 µg/mL); in data set [4], below 6.25 µg/mL. The compound also had an Inhibition in the data set with Salmonella typhi of 24%.
In the case of `O=C(CCl)Nc1nc(Cc2nnc(SCSc3nnc(Cc4csc(NC(=O)CCl)n4)n3NC(=O)c3ccccc3)n2NC(=O)c2ccccc2)cs1`, the zone of inhibition in the data set on Escherichia coli was 20 mm; with Pseudomonas aeruginosa, 22 mm; with Staphylococcus aureus, 22 mm. Also, the Activity result in data set [2] is recorded as “Non-toxic”. In the data set with Salmonella typhi, this compound came in with an Inhibition of 16%. The compound also gave an MIC in data set [4] below 6.25 µg/mL.
Regarding `NNC(=O)CSc1nnc(Cc2csc(NC(=O)c3ccccc3)n2)n1NC(=O)c1ccccc1`, the inhibition of growth at 6.25 µg/mL in data set [1] turned out to be 100%. Further, the zone of inhibition in the data set on Escherichia coli stood at 30 mm; in the data set on Pseudomonas aeruginosa it was 34 mm; in the data set with Staphylococcus aureus, 33 mm. In data set [2], the Activity entry is on record as “Non-toxic”. Also, the values for the MIC in data set [3] and in data set [4] were 6.25 µM (≈ 3.18 µg/mL) and below 6.25 µg/mL, respectively. This compound had an Inhibition with Salmonella typhi of 29%.
Regarding `CC(=O)Nc1nc(Cc2nnc(SCc3nnc(S)n3N)n2NC(=O)c2ccccc2)cs1`, the zone of inhibition in the data set on Escherichia coli is 12 mm; with Pseudomonas aeruginosa, 16 mm; in the data set with Staphylococcus aureus, 14 mm. Also, the Activity entry in data set [2] is recorded as “Non-toxic”. Also, the Inhibition in the data set with Salmonella typhi is recorded as 18%. This compound gave an MIC in data set [4] below 6.25 µg/mL.

These data come from ChEMBL document CHEMBL1146374, “Clubbed triazoles: a novel approach to antitubercular drugs” (Eur J Med Chem, 2007).
